# In ChEMBL document CHEMBL1671747, “Efficacy and safety of intravenous peramivir for treatment of seasonal influenza virus infection” (Antimicrob Agents Chemother, 2010):
# The source made the active and inactive calls. No cut-off for these calls is given here.
# Legend:
# Homo sapiens [1] = experiment: Toxicity in human patient infected with Influenza virus assessed as occurrence of diarrhea at 300 mg, iv; type: organism-based; conditions: in vivo
# Outline: (§1)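 In this randomized trial, subjects received a single intravenous infusion of peramivir (300 mg or 600 mg) or matching placebo; the median infusion lasted 0.63 h. Subjects were followed at visits on days 1, 2 (optional), 3, 5, 9 and 14. Adverse-event incidences across the 298 treated subjects were compared with placebo using Fisher's exact test.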
# Homo sapiens [2] = experiment: Toxicity in human patient infected with Influenza virus assessed as nausea at 300 mg, iv; type: organism-based; conditions: in vivo; outline: as §1
# Homo sapiens [3] = experiment: Toxicity in human patient infected with Influenza virus assessed as occurrence of diarrhea at 600 mg, iv; type: organism-based; conditions: in vivo; outline: as §1
# Homo sapiens [4] = experiment: Toxicity in human patient infected with Influenza virus assessed as increase in blood creatinine level at 600 mg, iv; type: organism-based; conditions: in vivo
# Outline: (§2)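 One IV dose of 300 or 600 mg or placebo was given to adults with influenza. Blood (hematology, biochemistry) and urine (including NAG, β2- and α1-microglobulin, protein) were sampled at baseline, day 3 and day 14 by blinded technicians. Adverse-event incidence versus placebo was compared by Fisher's exact test.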
# Homo sapiens [5] = experiment: Toxicity in human patient infected with Influenza virus assessed as increase in blood glucose level at 600 mg, iv; type: organism-based; conditions: in vivo; outline: as §2
# Homo sapiens [6] = experiment: Toxicity in human patient infected with Influenza virus assessed as beta-N-Acetyl-D-glucosaminidase at 600 mg, iv; type: organism-based; conditions: in vivo; outline: as §2
# Homo sapiens [7] = experiment: Toxicity in human patient infected with Influenza virus assessed as beta2 microglobulin in urine at 300 mg, iv; type: organism-based; conditions: in vivo; outline: as §2
# [8] = tested on: unidentified influenza virus; experiment: Antiviral activity against Influenza virus infected in human patient assessed as decrease in virus-positive patients at 300 mg, iv on day 9; type: functional
# Outline: (§3)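 Nasal and throat swabs were taken at baseline and on days 2, 3, 5 and 9, held in 2 ml transport medium, and titrated on MDCK cells in triplicate: 10-fold dilutions, 3 μg/ml trypsin, 1 h adsorption, washes, then 3 days at 37°C. CPE gave TCID50/ml by Spearman-Karber; positive meant ≥1.1 log10 TCID50/ml. Proportions were compared by Mantel-Haenszel test stratified for smoking and baseline score.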
# Homo sapiens [9] = experiment: Toxicity in human patient infected with Influenza virus assessed as increase in alanine aminotransferase at 600 mg, iv; type: organism-based; conditions: in vivo; outline: as §2
# [10] = tested on: unidentified influenza virus; experiment: Antiviral activity against Influenza virus infected in human patient assessed as decrease in virus-positive patients at 300 mg, iv on day 3; type: functional; outline: as §3
# Homo sapiens [11] = experiment: Toxicity in human patient infected with Influenza virus assessed as beta2 microglobulin in urine at 600 mg, iv; type: organism-based; conditions: in vivo; outline: as §2
# Homo sapiens [12] = experiment: Toxicity in human patient infected with Influenza virus assessed as increase in alpha1 microglobulin at 600 mg, iv; type: organism-based; conditions: in vivo; outline: as §2
# [13] = tested on: unidentified influenza virus; experiment: Antiviral activity against Influenza virus infected in human patient assessed as reduction in fever at 300 mg, iv after 24 hrs; type: functional, organism-based
# Outline: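 A single IV dose of 300 or 600 mg or placebo was given to adults with seasonal influenza. The outcome was the proportion of subjects with postbaseline normal temperature (<37.0°C). Groups were compared by Mantel-Haenszel test stratified for smoking and baseline composite symptom score.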
# Homo sapiens [14] = experiment: Toxicity in human patient infected with Influenza virus assessed as white blood cells-positive urine at 600 mg, iv; type: organism-based; conditions: in vivo
# Outline: (§4)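 Subjects received a single intravenous peramivir dose (300 or 600 mg) or placebo, infused over a median of 0.63 h. Urinalysis covered protein, albumin and sediment, among other analytes. Urine was collected at baseline and on days 3 and 14 and tested by blinded technicians. Incidence in the safety population (n = 298 treated) was compared with placebo by Fisher's exact test.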
# Homo sapiens [15] = experiment: Toxicity in human patient infected with Influenza virus assessed as increase in aspartate aminotransferase at 300 mg, iv; type: organism-based; conditions: in vivo; outline: as §2
# Influenza A virus [16] = experiment: Antiviral activity against influenza A virus infected in MDCK cells assessed as inhibition of neuraminidase activity by fluorimetric assay; type: functional, organism-based
# Outline: (§5)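 Viruses were isolated from baseline patient swabs on MDCK cells. Neuraminidase inhibition was measured by a standard fluorometric assay. IC50 came from plotting percent inhibition of neuraminidase activity against inhibitor concentration, reported as mean ± SD of three independent experiments.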
# Homo sapiens [17] = experiment: Toxicity in human patient infected with Influenza virus assessed as increase in blood glucose at 300 mg, iv; type: organism-based; conditions: in vivo; outline: as §2
# Homo sapiens [18] = experiment: Toxicity in human patient infected with Influenza virus assessed as increase in blood bilirubin at 300 mg, iv; type: organism-based; conditions: in vivo; outline: as §2
# Homo sapiens [19] = experiment: Toxicity in human patient infected with Influenza virus assessed as increase in blood lactate dehydrogenase at 600 mg, iv; type: organism-based; conditions: in vivo; outline: as §2
# [20] = tested on: unidentified influenza virus; experiment: Antiviral activity against Influenza virus infected in human patient assessed as resumption time of usual activities at 300 mg, iv; type: functional
# Homo sapiens [21] = experiment: Toxicity in human patient infected with Influenza virus assessed as increase in blood lactate dehydrogenase at 300 mg, iv; type: organism-based; conditions: in vivo; outline: as §2
# Plasma [22] = experiment: Plasma concentration in human at 300 mg, iv after 36 to 48 hrs; type: ADME, organism-based; conditions: in vivo
# Outline: (§6)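 Subjects received a single IV infusion of 300 or 600 mg (mean 5.0 or 10.0 mg/kg; median infusion 0.63 h). Plasma was sampled just before the infusion ended, and on days 2 and 3. Samples were deproteinized and run on C18 LC/MS-MS. Values are medians at end of infusion, 18–24 h and 36–48 h after infusion.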
# Homo sapiens [23] = experiment: Toxicity in human patient infected with Influenza virus assessed as white blood cells-positive urine at 300 mg, iv; type: organism-based; conditions: in vivo; outline: as §4
# [24] = tested on: unidentified influenza virus; experiment: Antiviral activity against Influenza virus infected in human patient assessed as decrease in virus-positive patients at 600 mg, iv on day 3; type: functional; outline: as §3
# Homo sapiens [25] = experiment: Toxicity in human patient infected with Influenza virus assessed as prolongation of electrocardiogram QT interval at 300 mg, iv; type: organism-based; conditions: in vivo
# Plasma [26] = experiment: Plasma concentration in human at 600 mg, iv after 18 to 24 hrs; type: ADME, organism-based; conditions: in vivo; outline: as §6
# Homo sapiens [27] = experiment: Toxicity in human patient infected with Influenza virus assessed as increase in blood phosphate at 600 mg, iv; type: organism-based; conditions: in vivo; outline: as §2
# Influenza A virus [28] = experiment: Antiviral activity against influenza A virus H3N2 infected in MDCK cells assessed as inhibition of neuraminidase activity by fluorimetric assay; type: functional, organism-based; outline: as §5
# Homo sapiens [29] = experiment: Toxicity in human patient infected with Influenza virus assessed as increase in alpha1 Microglobulin at 300 mg, iv; type: organism-based; conditions: in vivo; outline: as §2
# Homo sapiens [30] = experiment: Toxicity in human patient infected with Influenza virus assessed as nasopharyngitis at 600 mg, iv; type: organism-based; conditions: in vivo; outline: as §1
# Homo sapiens [31] = experiment: Toxicity in human patient infected with Influenza virus assessed as increase in blood phosphate at 300 mg, iv; type: organism-based; conditions: in vivo; outline: as §2
# Homo sapiens [32] = experiment: Toxicity in human patient infected with Influenza virus assessed as increase in aspartate aminotransferase at 600 mg, iv; type: organism-based; conditions: in vivo; outline: as §2
# Homo sapiens [33] = experiment: Toxicity in human patient infected with Influenza virus assessed as increase in lymphocyte at 600 mg, iv; type: organism-based; conditions: in vivo; outline: as §2
# [34] = tested on: unidentified influenza virus; experiment: Antiviral activity against Influenza virus infected in human patient assessed as decrease in virus-positive patients at 600 mg, iv on day 9; type: functional; outline: as §3
# Homo sapiens [35] = experiment: Toxicity in human patient infected with Influenza virus assessed as occurrence of otitis at 600 mg, iv; type: organism-based; conditions: in vivo; outline: as §1
smiles,measurement,setting,value
CCC(CC)[C@H](NC(C)=O)[C@@H]1[C@H](O)[C@@H](C(=O)O)C[C@H]1NC(=N)N [PERAMIVIR ANHYDROUS],Activity,Homo sapiens [1],14.1%
same,Activity,Homo sapiens [2],Toxic
same,Activity,Homo sapiens [3],15.2%
same,Activity,Homo sapiens [4],Toxic
same,Activity,Homo sapiens [5],Toxic
same,Activity,Homo sapiens [6],Toxic
same,Activity,Homo sapiens [7],Toxic
same,inhibition (INH),[8],0%
same,Activity,Homo sapiens [9],Toxic
same,inhibition (INH),[10],36.8%
same,Activity,Homo sapiens [11],Toxic
same,Activity,Homo sapiens [12],Toxic
same,Activity,[13],Active
same,Activity,Homo sapiens [14],Toxic
same,Activity,Homo sapiens [15],Toxic
same,IC50,Influenza A virus [16],1.72 nM
same,Activity,Homo sapiens [17],Toxic
same,Activity,Homo sapiens [18],Toxic
same,Activity,Homo sapiens [19],Toxic
same,Time,[20],125.6 h
same,Activity,Homo sapiens [21],Toxic
same,Cp,Plasma [22],5.01 ng/mL
same,Activity,Homo sapiens [23],Toxic
same,inhibition (INH),[24],25.8%
same,Activity,Homo sapiens [25],2%
same,Cp,Plasma [26],32.8 ng/mL
same,Activity,Homo sapiens [27],Toxic
same,IC50,Influenza A virus [28],3.51 nM
same,Activity,Homo sapiens [29],Toxic
same,Activity,Homo sapiens [30],Toxic
same,Activity,Homo sapiens [31],Toxic
same,Activity,Homo sapiens [32],Toxic
same,Activity,Homo sapiens [33],Toxic
same,inhibition (INH),[34],1.1%
same,Activity,Homo sapiens [35],1%
